This is a sample that favours compounds with a hit; in the whole collection about 2.4% have one here.
EWS-Fli block: inhibitors of EWS/Fli oncoprotein transcriptional activity | inhibition, % at 12.6 µM | A673 NR0B1-luciferase reporter, viability-normalised | actives 0.67% (n = 350,000);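 active means mean inhibition of at least 50% after viability correction, with every replicate also passing that limit; inconclusive means mean reaches 50% but only one of two replicates passes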;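 further: firefly luciferase signal divided by Alamar Blue viability fluorescence both relative to DMSO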
Ecoli rRNA inh: inhibits bacterial ribosomal RNA function over humanized ribosomes; E. coli WT GFP vs humanized-ribosome RFP mutants, fluorescence, 24 h; stronger effect = lower value; DMSO median 0, no signal -100; GFP signal change (wild-type ribosome), % (test concentration not listed); actives 1.6% (n = 350,000);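 active means significant combined selectivity score with lowered wild-type GFP, culture density cut under 30%, mutant RFP and density less affected; inactive means any of these conditions unmet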
E-sel inducer: E-selectin induction on HUVECs; HUVEC E-selectin immunofluorescence imaging; normalized: neutral wells 0, TNF-alpha wells 100; actives 0.37% (n = 260,000); activation, % at 7.58 µM; AID 686992;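 active means mean E-selectin-positive cell signal at least 10% of the positive control, reached in at least 60% of replicates, without over 20% cell loss; inconclusive means no rule given, readout overlaps actives, possibly toxicity-flagged; inactive means the rest, including those meeting only one limit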
Target sequence (P16581 whole entry, looked up): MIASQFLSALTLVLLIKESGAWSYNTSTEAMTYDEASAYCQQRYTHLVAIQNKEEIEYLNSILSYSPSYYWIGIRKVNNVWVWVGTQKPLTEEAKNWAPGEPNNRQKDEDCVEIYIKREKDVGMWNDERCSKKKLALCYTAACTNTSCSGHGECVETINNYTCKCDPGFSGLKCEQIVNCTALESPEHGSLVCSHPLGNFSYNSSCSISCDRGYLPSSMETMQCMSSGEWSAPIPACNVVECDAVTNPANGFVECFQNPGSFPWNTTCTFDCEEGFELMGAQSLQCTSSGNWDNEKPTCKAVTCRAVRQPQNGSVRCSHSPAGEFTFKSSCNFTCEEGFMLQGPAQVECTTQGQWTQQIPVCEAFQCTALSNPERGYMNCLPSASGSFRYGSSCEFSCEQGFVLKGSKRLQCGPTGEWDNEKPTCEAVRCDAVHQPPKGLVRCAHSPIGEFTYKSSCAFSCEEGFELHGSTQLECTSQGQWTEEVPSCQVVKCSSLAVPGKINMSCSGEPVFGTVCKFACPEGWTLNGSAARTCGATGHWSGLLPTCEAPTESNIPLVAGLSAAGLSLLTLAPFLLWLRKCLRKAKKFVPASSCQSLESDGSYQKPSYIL
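Assay system: HUVEC, human umbilical vein endothelial cells / Amount: 3,000 HUVEC/well / Controls: TNF-alpha positive control, DMSO neutral control / Compound dosing: single concentration / Medium: EGM-2 over gelatin coat / Evaluation: percent E-selectin-positive cells / Signal: immunofluorescence imaging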
LGR2 antag: blocks bursicon-induced cAMP signaling via Drosophila LGR2; HEK293 LGR2, CRE-luciferase, bursicon-stimulated, 4 h; inhibition, % at 9.99 µM; actives 0.35% (n = 380,000); AID 720647;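 active means drop in luminescence signal, shown as inhibition above about 50% in the replicate tests, limit read from the data, passing the limit was not always enough; inconclusive means probably only some replicates passing the limit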;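 further: agonist challenge used bursicon conditioned medium at about half maximal strength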
AID977621: wild-type E. coli growth inhibition versus H69 humanized strain – H69 mutant RFP, wild-type GFP, cherry-pick, dose response; AID 977621; activity change, negative = inhibition at 50 µM; 1,900 tested, under 10 active; shares compounds with Ecoli rRNA inh; fluorescence, 24 h;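 active means Wild-type ribosome reporter drop at least double the humanized mutant ribosome reporter drop, growth loss under a set limit; inconclusive means no clear call, values can overlap the other calls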;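 further: wild-type GFP and H69 mutant RFP strains grown together 50/50 in each well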
AID977628: growth of wild-type and h24-humanized E. coli strains – h24 mutant RFP vs wild-type GFP, cherry-pick, dose response; 1,900 tested, under 10 active; shares compounds with Ecoli rRNA inh; E. coli WT GFP strain growth, fluorescence, 24 h; activity change, negative = inhibition at 50 µM;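 active means compound lowering the normal-ribosome reporter at least twice as much as the humanized-ribosome reporter, growth loss under a set limit; inconclusive means no clear call, values can overlap the other calls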;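 further: wild-type GFP and h24 humanized RFP strains co-cultured 1 to 1 per well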
* hit, by the source's call; ? = inconclusive; / = no result shown; ! = not active in a repeat.

SMILES	EWS-Fli block	Ecoli rRNA inh	E-sel inducer	LGR2 antag	AID977621	AID977628
Cc1ccc(NC(=O)COC(=O)c2ccco2)cc1	3	24	/	-4	/	/
Cc1ccc2oc(=O)n(CCCOc3ccccc3C)c2c1	-27	-19*	0	-15	-8.4	?
CN(C)C(=O)C[C@H]1C[C@H]2c3cc(NC(=O)CC4CC4)ccc3O[C@H]2[C@@H](CO)O1	-9	-3	0	-34	/	/
Clc1ccc2nc(CN3CCCc4ccccc43)cn2c1	-43	-20*!	/	0	-8.9	/
Cc1noc(C)c1COc1ccc(C(=O)Nc2ccccc2)cc1	-12	10	2	-51	/	/
Cc1noc2ncnc(SCc3ccc(C(F)(F)F)cc3)c12	23	-21*	/	-12	-2.2	?
CCOC(=O)Cc1c(C)nc2c(-c3ccccc3)cnn2c1C	-49	9	/	-84	/	/
O=C(c1ccccn1)N1CC(=O)N2[C@H](CO)[C@@H](c3ccc(C#Cc4ccccc4)cc3)[C@@H]2C1	-11	3	0	1	/	/
CCC(C(=O)NC1CCCC1)n1c(-c2ccnc3ccccc23)nc2ccccc21 (stereo not given)	2	-14*	0	0	-16	-14

Screening data (PubChem)
